Data taken from ChEMBL document CHEMBL4049427, “Use of Molecular Modeling to Design Selective NTS2 Neurotensin Analogues” (J Med Chem, 2017).
Square brackets hold non-standard residues; d marks the D form. Peptide text beside a SMILES is read from it. ξ: configuration not given here. ξOrn = NCCCC(N)C(=O)O

Experiments:
[1] = Displacement of 125I-[Tyr3]-NT from HA-tagged human NTS1 R212E mutant receptor expressed in HEK293 cell membranes after 30 mins by gamma counting analysis
Outline: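 Membranes from HEK293 cells transfected with human HA-tagged NTS1-R212E (10 μg DNA, PEI), prepared fresh 48 h post-transfection. 50 μg membrane incubated with 130 pM 125I-[Tyr3]-NT in 50 mM Tris-HCl pH 7.5, 0.2% BSA with competitor 10^-11 to 10^-5 M, 30 min at 25 °C. Nonspecific binding defined with 10^-5 M NT[8-13]. Filtration, γ-counting. IC50 converted to Ki via Cheng−Prusoff; at least three experiments.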

[2] = target: Neurotensin receptor type 1 (Homo sapiens, UniProt P30989); assay: Displacement of 125I-[Tyr3]-NT from human NTS1 receptor expressed in CHOK1 cell membranes after 30 mins by gamma counting analysis
Sequence of Neurotensin receptor type 1 (P30989 whole entry): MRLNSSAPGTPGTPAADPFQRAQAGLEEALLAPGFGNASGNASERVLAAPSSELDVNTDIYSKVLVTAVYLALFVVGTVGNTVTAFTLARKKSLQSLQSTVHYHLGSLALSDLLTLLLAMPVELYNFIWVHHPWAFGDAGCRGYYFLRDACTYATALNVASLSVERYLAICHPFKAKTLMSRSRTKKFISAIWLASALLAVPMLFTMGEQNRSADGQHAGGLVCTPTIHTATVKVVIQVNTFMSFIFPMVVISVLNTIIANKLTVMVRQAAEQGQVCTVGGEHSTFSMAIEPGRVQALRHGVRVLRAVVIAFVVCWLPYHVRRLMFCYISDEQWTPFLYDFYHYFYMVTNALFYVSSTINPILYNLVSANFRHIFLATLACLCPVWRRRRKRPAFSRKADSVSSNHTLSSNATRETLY

[3] = target: T1, Neurotensin receptor type 2 (Homo sapiens, UniProt O95665); assay: Displacement of 125I-[Tyr3]-NT from human NTS2 receptor expressed in human 1321N1 cell membranes after 30 mins by gamma counting analysis
T1 sequence (O95665 whole entry): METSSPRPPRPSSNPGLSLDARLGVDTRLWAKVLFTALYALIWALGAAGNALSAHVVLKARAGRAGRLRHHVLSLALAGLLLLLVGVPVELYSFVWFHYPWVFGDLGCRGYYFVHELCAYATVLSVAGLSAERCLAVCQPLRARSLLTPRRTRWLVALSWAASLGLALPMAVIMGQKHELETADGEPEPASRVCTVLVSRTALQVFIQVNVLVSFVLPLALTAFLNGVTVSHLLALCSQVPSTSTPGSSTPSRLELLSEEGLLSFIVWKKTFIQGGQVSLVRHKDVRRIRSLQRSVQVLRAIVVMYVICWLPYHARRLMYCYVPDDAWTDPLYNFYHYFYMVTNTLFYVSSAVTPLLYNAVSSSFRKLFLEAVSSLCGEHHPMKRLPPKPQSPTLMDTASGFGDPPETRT
Outline: (§1)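 Fresh membranes from 1321N1 cells stably expressing hNTS2 (DMEM, 10% FBS, G418). Nonspecific binding defined with 10^-5 M NT[8-13]. Filtration, γ-counting. IC50 converted to Ki via Cheng−Prusoff; mean of at least three experiments.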

Homo sapiens [4] = species on record: Homo sapiens; assay: Selectivity ratio of Ki for human NTS1 receptor expressed in CHOK1 cell membrane to Ki for human NTS2 receptor expressed in human 1321N1 cell membranes; format: cell-based
Homo sapiens [5] = species on record: Homo sapiens; assay: Selectivity ratio of Ki for human NTS1 receptor expressed in CHOK1 cell membranes to Ki for HA-tagged human NTS1 R212E mutant receptor expressed in HEK293 cell membranes; format: cell-based
Outline: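 Ki was taken on two receptors. WT: 15 μg CHO-K1 hNTS1 membrane with 45 pM 125I-[Tyr3]-NT. R212E: HEK293 cells transfected by PEI with HA-tagged hNTS1-R212E, membranes made 48 h later; 50 μg membrane with 130 pM tracer. Both ran in Tris-HCl pH7.5 with 0.2% BSA, 30 min at 25 °C, with filtration and γ-counting. IC50 was converted to Ki by Cheng–Prusoff, and the ratio taken as WT Ki over mutant Ki.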

[6] = target: T1, Neurotensin receptor type 2; assay: Displacement of 125I-[Tyr3]-NT from human NTS2 receptor
Outline: as §1, with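 “G418). 50 μg membrane incubated with 255 pM 125I-[Tyr3]-NT in 50 mM Tris-HCl pH 7.5, 0.2% BSA with competitor 10^-11 to 10^-5 M, 30 min at 25 °C.” for “G418).”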

| Compound | Ki [1] [nM] | Ki [2] [nM] | Ki [3] [nM] | Ratio Ki (Homo sapiens [4]) | Ratio Ki (Homo sapiens [5]) | Ki [6] [nM] |
| --- | --- | --- | --- | --- | --- | --- |
| CC[C@H](C)[C@H](NC(=O)[C@H](Cc1ccc(O)cc1)NC(=O)[C@@H]1CCCN1C(=O)[C@H](CCCNC(=N)N)NC(=O)[C@@H](N)CCCNC(=N)N)C(=O)N[C@@H](CC(C)C)C(=O)O | 4.69 | – | – | – | – | – |
| H-KKPKIL-OH | 199 | 5700 | 262 | 21.8 | 28.6 | – |
| CC[C@H](C)[C@H](NC(=O)[C@H](CCCCN)NC(=O)[C@@H]1CCCN1C(=O)[C@H](CCCCN)NC(=O)[C@@H](N)CCCCN)C(=O)N[C@H](C[Si](C)(C)C)C(=O)O | – | – | 67 | 9.9 | 5.22 | – |
| CC[C@H](C)[C@H](NC(=O)[C@H](CCCCN)NC(=O)[C@@H]1CCCN1C(=O)[C@H](CCCCN)NC(=O)[C@@H](N)CCCCN)C(=O)N[C@@H](C[Si](C)(C)C)C(=O)O | 127 | 663 | – | – | – | – |
| CC[C@H](C)[C@H](NC(=O)[C@H](Cc1ccc(O)cc1)NC(=O)[C@@H]1CCCN1C(=O)[C@H](CCCCN)NC(=O)[C@@H](N)CCCCN)C(=O)N[C@@H](CC(C)C)C(=O)O | – | – | – | – | – | 0.95 |
| H-KKPHIL-OH | – | 456 | 474 | 0.96 | – | – |
| CC[C@H](C)[C@H](NC(=O)C(CCCN)NC(=O)[C@@H]1CCCN1C(=O)[C@H](CCCCN)NC(=O)[C@@H](N)CCCCN)C(=O)N[C@@H](CC(C)C)C(=O)O (stereo partly drawn) (H-KKP[ξOrn]IL-OH) | – | > 10000 | 619 | – | – | – |
| H-KKPDIL-OH | > 10000 | > 10000 | 4200 | – | – | – |
| H-KKPEIL-OH | > 10000 | > 10000 | 1600 | – | – | – |
